System: U2OS
Assay: Multiplex assay against U2OS
Assay type: toxicity, cell-based
Details: human
Summary of the method: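 Values for tubulin, mitochondrial-mass and membrane-permeability phenotypes are per cents of cells with healthy nuclei. These cells were identified by CellPathfinder machine-learning gating of live cells that had been stained at seeding with Hoechst33342, BioTracker Green Microtubule Cytoskeleton Dye, MitoTracker Red and Annexin V Alexa Fluor 680 and imaged on a CQ1 microscope at 37°C and 5% CO2 after compound addition. The gating first set Hoechst high-intensity objects apart from normal cells, then split normal cells into healthy, pyknosed or fragmented nuclei, and pyknosed cells into mitotic or apoptotic.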

[1] = 12 h, 1 µM, compound concentration 1 uM, replicate 1
[2] = 12 h, 1 µM, compound concentration 1 uM, replicate 2
[3] = 12 h, 10 µM, compound concentration 10 uM, replicate 1
[4] = 12 h, 10 µM, compound concentration 10 uM, replicate 2
[5] = 24 h, 1 µM, compound concentration 1 uM, replicate 1
[6] = 24 h, 1 µM, compound concentration 1 uM, replicate 2
[7] = 24 h, 10 µM, compound concentration 10 uM, replicate 1
[8] = 24 h, 10 µM, compound concentration 10 uM, replicate 2
[9] = 48 h, 1 µM, compound concentration 1 uM, replicate 1
[10] = 48 h, 1 µM, compound concentration 1 uM, replicate 2
[11] = 48 h, 10 µM, compound concentration 10 uM, replicate 1
[12] = 48 h, 10 µM, compound concentration 10 uM, replicate 2

CCCCC(=O)N(Cc1ccc(-c2ccccc2-c2nnn[nH]2)cc1)[C@H](C(=O)O)C(C)C
Population Apoptotic (%) [1]: 85% | Population Fragmented Nuclei (%) [1]: 28% | Population Healthy Nuclei (%) [1]: 63% | Population Hoechst High Intensity Objects (%) [1]: 1% | Population Membrane Permeable-Phenotype (%) [1]: 8% | Population Mitochondria Different-Phenotype (%) [1]: 3% | Population Mitotic Cells (%) [1]: 14% | Population Normal (%) [1]: 98% | Population Pyknosed Nuclei (%) [1]: 8% | Population Tubulin-Different-Phenotype (%) [1]: 4% | Total Cell Count [1]: 259 | Population Apoptotic (%) [2]: 100% | Population Fragmented Nuclei (%) [2]: 15% | Population Healthy Nuclei (%) [2]: 79% | Population Hoechst High Intensity Objects (%) [2]: 3% | Population Membrane Permeable-Phenotype (%) [2]: 9% | Population Mitochondria Different-Phenotype (%) [2]: 5% | Population Mitotic Cells (%) [2]: 0% | Population Normal (%) [2]: 96% | Population Pyknosed Nuclei (%) [2]: 4% | Population Tubulin-Different-Phenotype (%) [2]: 2% | Total Cell Count [2]: 130 | Population Apoptotic (%) [3]: 75% | Population Fragmented Nuclei (%) [3]: 35% | Population Healthy Nuclei (%) [3]: 55% | Population Hoechst High Intensity Objects (%) [3]: 1% | Population Membrane Permeable-Phenotype (%) [3]: 3% | Population Mitochondria Different-Phenotype (%) [3]: 2% | Population Mitotic Cells (%) [3]: 25% | Population Normal (%) [3]: 98% | Population Pyknosed Nuclei (%) [3]: 9% | Population Tubulin-Different-Phenotype (%) [3]: 2% | Total Cell Count [3]: 218 | Population Fragmented Nuclei (%) [4]: 24% | Population Healthy Nuclei (%) [4]: 71% | Population Hoechst High Intensity Objects (%) [4]: 0% | Population Membrane Permeable-Phenotype (%) [4]: 1% | Population Normal (%) [4]: 99% | Population Pyknosed Nuclei (%) [4]: 3% | Population Tubulin-Different-Phenotype (%) [4]: 0% | Total Cell Count [4]: 108 | Population Apoptotic (%) [5]: 86% | Population Fragmented Nuclei (%) [5]: 23% | Population Healthy Nuclei (%) [5]: 68% | Population Hoechst High Intensity Objects (%) [5]: 2% | Population Membrane Permeable-Phenotype (%) [5]: 5% | Population Mitochondria Different-Phenotype (%) [5]: 3% | Population Mitotic Cells (%) [5]: 13% | Population Normal (%) [5]: 97% | Population Pyknosed Nuclei (%) [5]: 7% | Population Tubulin-Different-Phenotype (%) [5]: 2% | Total Cell Count [5]: 289 | Population Apoptotic (%) [6]: 83% | Population Fragmented Nuclei (%) [6]: 10% | Population Healthy Nuclei (%) [6]: 77% | Population Hoechst High Intensity Objects (%) [6]: 6% | Population Membrane Permeable-Phenotype (%) [6]: 9% | Population Mitochondria Different-Phenotype (%) [6]: 6% | Population Mitotic Cells (%) [6]: 16% | Population Normal (%) [6]: 93% | Population Pyknosed Nuclei (%) [6]: 12% | Population Tubulin-Different-Phenotype (%) [6]: 7% | Total Cell Count [6]: 158 | Population Apoptotic (%) [7]: 82% | Population Fragmented Nuclei (%) [7]: 31% | Population Healthy Nuclei (%) [7]: 59% | Population Hoechst High Intensity Objects (%) [7]: 2% | Population Membrane Permeable-Phenotype (%) [7]: 3% | Population Mitochondria Different-Phenotype (%) [7]: 2% | Population Mitotic Cells (%) [7]: 17% | Population Normal (%) [7]: 97% | Population Pyknosed Nuclei (%) [7]: 8% | Population Tubulin-Different-Phenotype (%) [7]: 2% | Total Cell Count [7]: 272 | Population Apoptotic (%) [8]: 84% | Population Fragmented Nuclei (%) [8]: 22% | Population Healthy Nuclei (%) [8]: 67% | Population Hoechst High Intensity Objects (%) [8]: 0% | Population Membrane Permeable-Phenotype (%) [8]: 4% | Population Mitochondria Different-Phenotype (%) [8]: 8% | Population Mitotic Cells (%) [8]: 15% | Population Normal (%) [8]: 100% | Population Pyknosed Nuclei (%) [8]: 9% | Population Tubulin-Different-Phenotype (%) [8]: 6% | Total Cell Count [8]: 135 | Population Apoptotic (%) [9]: 86% | Population Fragmented Nuclei (%) [9]: 17% | Population Healthy Nuclei (%) [9]: 75% | Population Hoechst High Intensity Objects (%) [9]: 2% | Population Membrane Permeable-Phenotype (%) [9]: 5% | Population Mitochondria Different-Phenotype (%) [9]: 3% | Population Mitotic Cells (%) [9]: 13% | Population Normal (%) [9]: 97% | Population Pyknosed Nuclei (%) [9]: 7% | Population Tubulin-Different-Phenotype (%) [9]: 2% | Total Cell Count [9]: 397 | Population Apoptotic (%) [10]: 85% | Population Fragmented Nuclei (%) [10]: 20% | Population Healthy Nuclei (%) [10]: 68% | Population Hoechst High Intensity Objects (%) [10]: 3% | Population Membrane Permeable-Phenotype (%) [10]: 7% | Population Mitotic Cells (%) [10]: 15% | Population Normal (%) [10]: 96% | Population Pyknosed Nuclei (%) [10]: 10% | Population Tubulin-Different-Phenotype (%) [10]: 3% | Total Cell Count [10]: 201 | Population Apoptotic (%) [11]: 83% | Population Fragmented Nuclei (%) [11]: 22% | Population Healthy Nuclei (%) [11]: 70% | Population Hoechst High Intensity Objects (%) [11]: 1% | Population Membrane Permeable-Phenotype (%) [11]: 6% | Population Mitochondria Different-Phenotype (%) [11]: 2% | Population Mitotic Cells (%) [11]: 16% | Population Normal (%) [11]: 98% | Population Pyknosed Nuclei (%) [11]: 7% | Population Tubulin-Different-Phenotype (%) [11]: 2% | Total Cell Count [11]: 347 | Population Apoptotic (%) [12]: 87% | Population Fragmented Nuclei (%) [12]: 21% | Population Healthy Nuclei (%) [12]: 60% | Population Hoechst High Intensity Objects (%) [12]: 4% | Population Membrane Permeable-Phenotype (%) [12]: 4% | Population Mitochondria Different-Phenotype (%) [12]: 3% | Population Mitotic Cells (%) [12]: 12% | Population Normal (%) [12]: 95% | Population Pyknosed Nuclei (%) [12]: 17% | Population Tubulin-Different-Phenotype (%) [12]: 6% | Total Cell Count [12]: 188

— ChEMBL document CHEMBL5058577, “EUbOPEN Chemogenomics Library 2 (Multiplex)” (2022)
